The source made the active and inactive calls. The calls are words filed in the database; no cut-off is given here.
What was measured:
[1] = Oral bio availability in Wistar rat 2 mg/kg; format: ADME, organism-based; details: in vivo
Outline: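 Oral bioavailability from Wistar rats dosed 2 mg/kg po with 0.5 mg/kg iv reference dose; F (%) from plasma exposure.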

[2] = Drug level in glucagon-induced glucose excursion in glucagon receptor humanized mouse model of acute glucagon challenge model at 1 mg/kg, po dosed 1 hr before glucagon challenge and measured after 60 mins post dose; format: ADME, organism-based; details: in vivo, read-out: Drug uptake
Outline: (§1)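 Glucagon-receptor-humanized (hGCGR) mice dosed orally at 1, 3 or 10 mg/kg one hour before IP glucagon challenge (15 µg/kg); drug level measured at 60 min.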

[3] = Drug level in glucagon receptor humanized ob/ob mouse acute model at 3 mg/kg, po after 3 hrs; format: ADME, organism-based; details: in vivo, read-out: Drug uptake
[4] = Drug level in glucagon receptor humanized ob/ob mouse acute model at 3 mg/kg, po after 1 hrs; format: ADME, organism-based; details: in vivo, read-out: Drug uptake
[5] = system: Rattus norvegicus; assay: Dose normalized AUC in Wistar rat at 0.5 mg/kg, iv or 2 mg/kg, po; format: ADME, organism-based; details: in vivo
Outline: (§2)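 Wistar rats given 0.5 mg/kg iv and 2 mg/kg po; plasma concentration–time profiles used to derive plasma clearance, steady-state volume of distribution, half-life and dose-normalized AUC (µM·h·kg/mg).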

[6] = biological target: T1, Glucagon receptor (Homo sapiens, UniProt P47871); assay: Displacement of [125I]glucagon from human glucagon receptor expressed in CHO cell membranes
Outline: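 Binding: displacement of [125I]glucagon from human GCGR in membranes prepared from a CHO cell line stably expressing hGCGR; IC50 reported in nM.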

[7] = biological target: T1, Glucagon receptor; assay: Antagonist activity against human glucagon receptor expressed in CHO cells assessed as reduction in glucagon-induced cAMP production; format: functional, cell-based
[8] = organism: Homo sapiens; assay: Selectivity index, ratio of IC50 for human glucose dependent insulinotropic peptide receptor to IC50 for human glucagon receptor
[9] = Drug level in glucagon-induced glucose excursion in glucagon receptor humanized mouse model of acute glucagon challenge model at 10 mg/kg, po dosed 1 hr before glucagon challenge and measured after 60 mins post dose; format: ADME, organism-based; details: in vivo, read-out: Drug uptake; outline: as §1
[10] = Volume of distribution at steady state in Wistar rat at 0.5 mg/kg, iv or 2 mg/kg, po; format: ADME, organism-based; details: in vivo, read-out: Vdss; outline: as §2
[11] = Half life in Wistar rat at 0.5 mg/kg, iv or 2 mg/kg, po; format: ADME, organism-based; details: in vivo; outline: as §2
[12] = system: Mus musculus; assay: Reduction in blood glucose levels in glucagon receptor humanized ob/ob mouse acute model at 3 mg/kg, po after 1 to 6 hrs; format: functional, organism-based
Outline: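 hGCGR ob/ob mice (N = 10–12 per group) dosed orally at 3 mg/kg at 0 h with food removed at 0 h; ambient blood glucose monitored over 6 h versus vehicle control, significance at each time point.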

[13] = Plasma clearance in Wistar rat at 0.5 mg/kg, iv or 2 mg/kg, po; format: ADME, organism-based; outline: as §2
[14] = Drug level in glucagon-induced glucose excursion in glucagon receptor humanized mouse model of acute glucagon challenge model at 3 mg/kg, po dosed 1 hr before glucagon challenge and measured after 60 mins post dose; format: ADME, organism-based; details: in vivo, read-out: Drug uptake; outline: as §1
[15] = biological target: T2, Gastric inhibitory polypeptide receptor (Homo sapiens, UniProt P48546); assay: Antagonist activity against human glucose dependent insulinotropic peptide receptor by cAMP accumulation assay; format: functional
T2 sequence (P48546 whole entry): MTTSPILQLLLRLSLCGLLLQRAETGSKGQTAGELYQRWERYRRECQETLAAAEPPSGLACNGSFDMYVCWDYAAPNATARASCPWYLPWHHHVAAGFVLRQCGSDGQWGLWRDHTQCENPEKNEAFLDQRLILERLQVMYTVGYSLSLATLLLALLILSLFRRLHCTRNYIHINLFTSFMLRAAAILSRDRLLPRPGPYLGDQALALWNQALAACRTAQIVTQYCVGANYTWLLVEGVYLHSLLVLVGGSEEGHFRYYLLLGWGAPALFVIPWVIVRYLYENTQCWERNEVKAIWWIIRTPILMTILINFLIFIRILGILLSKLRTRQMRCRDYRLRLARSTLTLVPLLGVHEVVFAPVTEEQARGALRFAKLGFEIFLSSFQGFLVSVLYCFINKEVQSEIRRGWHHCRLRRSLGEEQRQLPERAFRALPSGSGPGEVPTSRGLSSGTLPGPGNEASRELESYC
Outline: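 Selectivity counter-screen: cAMP production measured in CHO cells expressing human GIPR; IC50 (potency) determined.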

[16] = system: Mus musculus; assay: Reduction in glucagon-induced glucose excursion in glucagon receptor humanized mouse model of acute glucagon challenge model at 1 to 10 mg/kg, po dosed 1 hr before glucagon challenge; format: functional, organism-based
Outline: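 hGCGR-humanized mice given compound orally at 1, 3 or 10 mg/kg one hour prior to IP glucagon (15 µg/kg); blood glucose followed as change from time 0.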

T1 sequence (P47871 whole entry): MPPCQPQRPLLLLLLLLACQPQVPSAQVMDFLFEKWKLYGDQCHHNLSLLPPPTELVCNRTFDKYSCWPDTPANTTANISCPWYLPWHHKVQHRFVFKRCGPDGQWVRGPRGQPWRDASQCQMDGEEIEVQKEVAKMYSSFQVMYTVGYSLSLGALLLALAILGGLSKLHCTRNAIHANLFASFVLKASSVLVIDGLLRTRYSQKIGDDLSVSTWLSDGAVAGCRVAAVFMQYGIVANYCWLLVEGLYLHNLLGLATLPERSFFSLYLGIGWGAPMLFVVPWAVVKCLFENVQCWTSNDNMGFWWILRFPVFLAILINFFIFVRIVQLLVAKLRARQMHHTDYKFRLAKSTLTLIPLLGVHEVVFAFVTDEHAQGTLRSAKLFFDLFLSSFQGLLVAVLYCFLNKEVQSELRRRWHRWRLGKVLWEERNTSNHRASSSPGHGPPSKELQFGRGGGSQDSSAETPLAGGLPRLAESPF

bioavailability [1]: 44%
concentration at 1 h [2]: 180 nM
concentration at 3 h [3]: 280 nM
concentration at 1 h [4]: 400 nM
AUC/dose [5]: 2 µM·kg·h/mg
IC50 [6]: 2.6 nM
IC50 [7]: 7.6 nM
Ratio IC50 [8]: 170
concentration at 1 h [9]: 2540 nM
Vd [10]: 0.65 L/kg
half-life [11]: 1.5 h
clearance [13]: 6.3 mL/min/kg
concentration at 1 h [14]: 500 nM
IC50 [15]: 1300 nM
SMILES: COc1ccc(C(F)(F)F)cc1-c1nn(C(C)c2ccc(C(=O)NCCC(=O)O)cc2)c2cc(-c3ccc(C)cc3)ccc12 (stereo unspecified)
inhibition [12]: Active
inhibition [16]: Active

— ChEMBL document CHEMBL3616402, “A novel series of indazole-/indole-based glucagon receptor antagonists” (Bioorg Med Chem Lett, 2015)
